Consider 9 compounds from ChEMBL document CHEMBL1287768, “Synthesis and pharmacological characterization of 5-phenyl-2-[2-(1-piperidinylcarbonyl)phenyl]-2,3-dihydro-1H-pyrrolo[1,2-c]imidazol-1-ones: a new class of Neuropeptide S antagonists” (Bioorg Med Chem Lett, 2010).

Series [1] addresses T1, Neuropeptide S receptor (Homo sapiens, UniProt Q6W5P4).
T1 sequence (Q6W5P4 whole entry): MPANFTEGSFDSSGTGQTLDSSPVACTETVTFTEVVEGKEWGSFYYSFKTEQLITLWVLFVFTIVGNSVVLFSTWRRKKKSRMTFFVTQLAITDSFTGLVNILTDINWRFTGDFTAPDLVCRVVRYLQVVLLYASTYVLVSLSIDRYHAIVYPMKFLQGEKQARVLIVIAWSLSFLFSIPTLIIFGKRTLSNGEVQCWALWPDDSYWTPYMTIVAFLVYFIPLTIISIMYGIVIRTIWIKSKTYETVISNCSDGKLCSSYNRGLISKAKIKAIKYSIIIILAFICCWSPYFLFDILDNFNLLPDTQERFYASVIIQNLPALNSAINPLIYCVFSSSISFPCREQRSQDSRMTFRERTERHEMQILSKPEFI
The series can be described thus: Antagonist activity at human recombinant GPR154 receptor expressed in HEK293 cells assessed as inhibition of neuropeptide S-induced increase of intracellular calcium level by FLIPR assay. In kind it is functional, cell-based. In short, it runs like this:
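Transient expression of human GPR154 in HEK293; cells seeded 18.000/well, 24 h at 37 °C, 5% CO₂. Fluo-4-AM loading 1 h at 37 °C, HBSS wash. Calcium rise evoked by EC₈₀ Neuropeptide S, read by FLIPR; response normalised to 30 nM NPS maximum (max minus min RFU); pIC₅₀ by nonlinear regression.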
In general terms: A change in cytosolic calcium serves as a functional read-out for many receptors and channels.

Series [2] in a line: Half life in rat at 1 mg/kg, po. Particulars: in vivo. In kind it is ADME, organism-based. Details: dose 1 mg/kg, route oral. Summed up: (§1)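 Rat, single oral 1 mg/kg in 5% DMSO + 0.5% HPMC in water; blood sampled for clearance, half-life, distribution volume and oral bioavailability.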
For series [3], the system named is Rattus norvegicus. In words: Volume of distribution in rat at 1 mg/kg, po. The series is classed as ADME, organism-based. Details: dose 1 mg/kg, route oral. As to conditions: in vivo. Summed up:
as §1

Series [4] can be described thus: Clearance in rat blood at 1 mg/kg, po. The series is classed as ADME, organism-based. More on the design: dose 1 mg/kg, route oral. In short, it runs like this: as §1
The target of series [5] is T2, Cytochrome P450 1A2 (Homo sapiens, UniProt P05177).
T2 sequence (P05177 whole entry): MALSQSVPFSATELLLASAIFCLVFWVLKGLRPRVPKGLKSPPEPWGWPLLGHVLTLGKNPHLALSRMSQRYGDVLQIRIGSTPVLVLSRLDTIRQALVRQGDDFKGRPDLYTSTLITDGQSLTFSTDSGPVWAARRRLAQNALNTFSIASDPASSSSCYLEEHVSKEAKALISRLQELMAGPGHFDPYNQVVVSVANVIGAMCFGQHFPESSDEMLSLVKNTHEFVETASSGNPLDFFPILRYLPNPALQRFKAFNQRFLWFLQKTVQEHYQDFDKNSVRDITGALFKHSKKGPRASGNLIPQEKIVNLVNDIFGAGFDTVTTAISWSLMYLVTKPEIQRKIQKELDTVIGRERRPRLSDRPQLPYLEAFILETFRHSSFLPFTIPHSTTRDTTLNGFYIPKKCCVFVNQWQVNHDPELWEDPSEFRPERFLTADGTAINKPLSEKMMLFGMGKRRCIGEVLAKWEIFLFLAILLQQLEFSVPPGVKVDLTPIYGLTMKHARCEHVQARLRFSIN
The series can be described thus: Inhibition of CYP1A2. The series is classed as ADME.

Series [6] concerns the target Cytochrome P450 2D6 (Homo sapiens, UniProt P10635). In words: Inhibition of CYP2D6. In kind it is ADME.
For series [7], the system named is Liver microsomes. The series can be described thus: Intrinsic clearance in rat liver microsomes assessed per gram of protein. In kind it is ADME, Microsome. A general note: Liver microsomes are a subcellular fraction often used to study metabolism.
Series [8] concerns the target Cytochrome P450 2C19 (Homo sapiens, UniProt P33261). In words: Inhibition of CYP2C19. In kind it is ADME.
In series [9] the test system is Liver microsomes. In words: Intrinsic clearance in human liver microsomes assessed per gram of protein. The series is classed as ADME, Microsome.
Series [10] is described as follows: Ratio of drug level in brain to blood in rat at 1 mg/kg, po. The series is classed as ADME, organism-based. More on the design: dose 1 mg/kg, route oral. In short, it runs like this: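 Rats received a single oral dose of 1 mg/kg, formulated in 5% DMSO + 0.5% HPMC in water. Drug levels were measured in blood and brain, and the brain/blood ratio was calculated from them. The work followed European directive 86/609/EEC.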

The nature of series [11]: Bioavailability in rat at 1 mg/kg, po. The series is classed as ADME, organism-based. Particulars: in vivo. Summed up: as §1
Series [12] addresses Cytochrome P450 3A4 (Homo sapiens, UniProt P08684). The series can be described thus: Inhibition of CYP3A4. The series is classed as ADME.
The target in series [13] is Cytochrome P450 2C9 (Homo sapiens, UniProt P11712). The series can be described thus: Inhibition of CYP2C9. In kind it is ADME.
Cytochrome P450 2C9, sequence (P11712 whole entry): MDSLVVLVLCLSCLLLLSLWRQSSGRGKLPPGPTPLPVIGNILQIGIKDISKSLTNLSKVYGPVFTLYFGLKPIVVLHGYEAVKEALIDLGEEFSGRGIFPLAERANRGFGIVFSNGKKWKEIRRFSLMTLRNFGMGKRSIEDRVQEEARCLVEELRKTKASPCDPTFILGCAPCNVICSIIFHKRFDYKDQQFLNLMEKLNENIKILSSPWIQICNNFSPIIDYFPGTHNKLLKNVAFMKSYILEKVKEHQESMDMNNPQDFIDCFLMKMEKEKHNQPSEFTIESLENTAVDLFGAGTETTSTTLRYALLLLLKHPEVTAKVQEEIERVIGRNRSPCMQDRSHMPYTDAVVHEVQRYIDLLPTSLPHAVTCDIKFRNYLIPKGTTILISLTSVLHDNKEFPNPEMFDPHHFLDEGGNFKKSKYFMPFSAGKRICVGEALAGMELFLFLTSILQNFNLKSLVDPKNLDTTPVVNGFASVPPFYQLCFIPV

SMILES strings stand for the structures.

Cytochrome P450 2D6, sequence (P10635 whole entry): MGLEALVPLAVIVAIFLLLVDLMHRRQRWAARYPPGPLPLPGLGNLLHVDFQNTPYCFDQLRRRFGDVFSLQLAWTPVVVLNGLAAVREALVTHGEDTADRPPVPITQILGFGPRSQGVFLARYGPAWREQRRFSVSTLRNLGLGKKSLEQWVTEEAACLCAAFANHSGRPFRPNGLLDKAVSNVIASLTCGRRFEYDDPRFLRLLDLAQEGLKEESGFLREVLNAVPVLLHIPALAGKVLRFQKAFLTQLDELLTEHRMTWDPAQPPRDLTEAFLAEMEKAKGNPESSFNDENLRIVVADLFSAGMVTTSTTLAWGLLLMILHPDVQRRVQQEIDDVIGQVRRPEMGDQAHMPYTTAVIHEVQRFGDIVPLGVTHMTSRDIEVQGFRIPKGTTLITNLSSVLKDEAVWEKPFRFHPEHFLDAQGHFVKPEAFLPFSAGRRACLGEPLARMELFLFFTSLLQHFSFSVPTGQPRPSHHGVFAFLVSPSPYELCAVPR
Cytochrome P450 3A4, sequence (P08684 whole entry): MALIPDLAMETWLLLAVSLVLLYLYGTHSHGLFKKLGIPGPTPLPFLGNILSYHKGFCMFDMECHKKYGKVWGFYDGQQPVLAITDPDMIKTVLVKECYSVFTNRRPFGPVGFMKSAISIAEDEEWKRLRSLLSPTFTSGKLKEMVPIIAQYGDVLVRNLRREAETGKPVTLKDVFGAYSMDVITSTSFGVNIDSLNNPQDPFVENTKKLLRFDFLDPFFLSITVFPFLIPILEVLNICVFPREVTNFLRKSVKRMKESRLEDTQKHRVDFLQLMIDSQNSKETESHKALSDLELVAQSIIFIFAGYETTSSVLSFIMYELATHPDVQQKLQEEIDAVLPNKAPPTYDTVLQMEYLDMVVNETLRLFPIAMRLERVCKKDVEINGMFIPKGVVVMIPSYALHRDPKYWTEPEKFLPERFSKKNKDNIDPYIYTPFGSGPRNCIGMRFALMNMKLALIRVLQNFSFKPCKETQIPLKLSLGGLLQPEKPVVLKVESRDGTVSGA
Cytochrome P450 2C19, sequence (P33261 whole entry): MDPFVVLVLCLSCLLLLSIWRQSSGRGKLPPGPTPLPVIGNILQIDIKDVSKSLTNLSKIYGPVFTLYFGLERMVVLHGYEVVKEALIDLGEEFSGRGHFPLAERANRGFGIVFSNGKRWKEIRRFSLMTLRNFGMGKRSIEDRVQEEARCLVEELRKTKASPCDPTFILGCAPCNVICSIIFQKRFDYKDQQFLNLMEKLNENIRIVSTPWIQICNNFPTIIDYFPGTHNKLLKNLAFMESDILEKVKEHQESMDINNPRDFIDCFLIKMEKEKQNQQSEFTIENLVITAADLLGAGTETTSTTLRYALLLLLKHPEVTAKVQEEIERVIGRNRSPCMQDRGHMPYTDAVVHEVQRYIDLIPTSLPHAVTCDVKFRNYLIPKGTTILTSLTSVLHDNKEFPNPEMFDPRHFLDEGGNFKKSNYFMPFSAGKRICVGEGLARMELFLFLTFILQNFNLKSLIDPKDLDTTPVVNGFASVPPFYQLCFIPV

By IC50 is commonly meant the concentration at which inhibition is half-maximal. In the case of `O=C(NCc1ccccc1)N1CCN2C(=O)OC(c3ccccc3)(c3ccccc3)C2C1` (stereo unspecified), the IC50 in series [1] was 2 nM.

Consider `O=C(c1ccccc1N1CCCn2c(ccc2-c2ccccc2)C1=O)N1CCCCC1`, for which the IC50 in [1] was above 5010 nM.

Take `O=C(Nc1ccccc1C(=O)N1CCCCC1)c1cccc(-c2ccccc2)n1`: the IC50 in [1] was 20 nM.

For `O=C(Nc1ccccc1C(=O)N1CCCCC1)c1cccc(-c2ccccc2)c1`, the IC50 in [1] was 251 nM.

In the case of `O=C(Nc1ccccc1C(=O)N1CCCCC1)c1ccc(-c2ccccc2)s1`, the IC50 in series [1] is 794 nM.

By half-life is commonly meant how long it takes for the measured level to halve. A high value points to slow decline. The term CL/F denotes clearance divided by bioavailability, as obtained after extravascular dosing. The Kp is the ratio of the level in a tissue or fluid to that in plasma or blood. By bioavailability is commonly meant the share of a dose that reaches the circulation, judged against a reference dose that is usually intravenous. Read a low bioavailability as poor availability. In turn, `O=C(c1ccccc1N1Cn2c(ccc2-c2ccccc2)C1=O)N1CCCCC1` gave a half-life in series [2] of 42 min. In series [3], the Vd was found to be 2.4 L/kg. This compound displayed a CL/F in [4] of 69 mL/min/kg. The IC50 in series [5] was above 5000 nM; in series [6], above 5000 nM; in series [1], 10 nM; in [8], above 5000 nM; in series [12], above 5000 nM; in series [13], above 5000 nM. In addition, the CL was 26.3 mL/min/g in series [7] and 6.9 mL/min/g in series [9]. The Kp in series [10] was determined as 0.3. Also, the bioavailability in [11] came out at 1%.

As for `O=C(Nc1ccccc1C(=O)N1CCCCC1)c1ccc(-c2ccccc2)o1`, the IC50 in series [1] was 31.6 nM.

`O=C(Nc1ccccc1C(=O)N1CCCCC1)c1ccc(-c2ccccc2)[nH]1`: the IC50 in series [1] was above 5010 nM.

As to `O=C(c1ccccc1N1CCn2c(ccc2-c2ccccc2)C1=O)N1CCCCC1`, in series [1], the IC50 is above 5010 nM.
